# Measurements reported in ChEMBL document CHEMBL1138617, “Synthesis of potent antitumor and antiviral benzofuran derivatives” (Bioorg Med Chem Lett, 2009).
# Where a name gives a salt, the structure may show the parent alone.
# Assays:
# [1] = tested on: Human immunodeficiency virus; assay: Antiviral activity against HIV infected in human CEM-SS cells assessed as inhibition of virus induced cell killing by XTT assay; type: functional, organism-based; conditions: Human immunodeficiency virus 1, CEM-SS
# In short: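 Microtiter anti-HIV assay in CEM-SS cells or fresh human PBMCs, measuring inhibition of HIV-induced cell killing or HIV replication. Read-out is XTT tetrazolium reduction to formazan by viable cells.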
# SK-MEL-28 = assay: Cytotoxicity against human SK-MEL-28 cells by MTT assay; type: functional, cell-based
# In short: (§1)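 Growth inhibition by MTT assay (Mosmann method) on human cancer cell lines and on normal human fetal lung fibroblast WI 38 cells.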
# NCI-H460 = assay: Cytotoxicity against human NCI-H460 cells by MTT assay; type: functional, cell-based
# [2] = target: Human immunodeficiency virus type 1 reverse transcriptase (Human immunodeficiency virus 1, UniProt Q72547); assay: Inhibition of recombinant HIV1 reverse transcriptase in cell free Quan-T-RT by scintillation proximity assay
# HCV NS3-4A protease = assay: Therapeutic index, ratio of CC50 for human hepatocytes to IC50 for HCV NS3-4A protease; type: cell-based, Hepatocyte; conditions: read-out: Ratio CC50/IC50
# [3] = Therapeutic index, ratio of toxic dose of drug for 50% of the population TD50 to minimum effective dose ED50 of the population; conditions: read-out: Ratio TD50/ED50
# HL-60 = assay: Cytotoxicity against human HL60 cells by MTT assay; type: functional, cell-based; in short: as §1
# G-361 = assay: Cytotoxicity against human G361 cells by MTT assay; type: functional, cell-based; in short: as §1
# K562 = assay: Cytotoxicity against human K562 cells by MTT assay; type: functional, cell-based; in short: as §1
# U-937 = assay: Cytotoxicity against human U937 cells by MTT assay; type: functional, cell-based; in short: as §1
# [4] = Cytotoxicity against human RKOp27 cells by MTT assay; type: functional, cell-based
# GOTO = assay: Cytotoxicity against human GOTO cells by MTT assay; type: functional, cell-based; in short: as §1
# Hepacivirus hominis = assay: (§2) Inhibition of HCV NS3/4A protease activity after 48 hrs by RT-PCR
# [5] = as §2; parameters: species or system Hepacivirus hominis
# [6] = Cytotoxicity against human hepatocytes by MTT assay; type: cell-based, Hepatocyte
# [7] = Cytotoxicity against human WI38 cells by MTT assay; type: cell-based; conditions: WI-38; in short: as §1
# SF-268 = assay: Cytotoxicity against human SF268 cells by MTT assay; type: functional, cell-based
# NB1 = assay: Cytotoxicity against human NB-1 cells by MTT assay; type: functional, cell-based; in short: as §1
# SK-OV-3 = assay: Cytotoxicity against human SKOV3 cells by MTT assay; type: functional, cell-based
SMILES,EC50 [1] [nM],IC50 (SK-MEL-28) [nM],IC50 (NCI-H460) [nM],IC50 [2] [nM],selectivity ratio (HCV NS3-4A protease),selectivity ratio [3],IC50 (HL-60) [nM],IC50 (G-361) [nM],IC50 (K562) [nM],IC50 (U-937) [nM],IC50 [4] [nM],IC50 (GOTO) [nM],IC90 (Hepacivirus hominis) [nM],IC50 [5] [nM],CC50 [6] [nM],IC50 [7] [nM],IC50 (SF-268) [nM],IC50 (NB1) [nM],IC50 (SK-OV-3) [nM]
COc1c(C(=O)C2=CN3C(=CN=C2)Nc2ccccc23)c(O)c(OC)c2occc12,0.35,0.0321,0.0255,9440,577,21700,0.0325,0.0316,0.0338,0.0333,0.0277,0.0329,955,444,256000,0.0333,,,
Nc1ccn([C@@H]2O[C@H](CO)[C@@H](O)[C@@H]2O)c(=O)n1 [CYTARABINE],,,,,,,,,,,,,,,,,7.68,,
COc1c(C(=O)C2=CN3OC(C)=NC3N=C2)c(O)c(OC)c2occc12 (configuration not stated),0.04,0.0338,0.0255,0.3,,7690,0.0281,0.0287,0.0284,0.0329,0.026,0.0284,,> 100000,,0.0281,,,
COc1c(C(=O)/C=C/Nc2ccncc2)c(O)c(OC)c2occc12,0.01,0.0281,0.0284,4800,441,1260,0.0263,0.0263,0.0263,0.0263,0.0255,0.0253,2310,986,435000,0.0253,,,
COc1c(C(=O)C2=CN3C(=CN=C2)Nc2ccccc23)c(O)cc2occc12,0.06,0.0305,0.0255,47500,,23500,0.0305,0.0313,0.0298,0.0301,0.0255,0.0291,,> 100000,,0.0284,,,
CCCCCOC(=O)Nc1nc(=O)n([C@@H]2O[C@H](C)[C@@H](O)[C@H]2O)cc1F [CAPECITABINE],,,,,,,,,,,4.33,,,,,,,,
COc1c(C(=O)C2=CN3C=CNC=C3N=C2)c(O)c(OC)c2occc12,0.09,0.026,0.0255,14600,,20000,0.0266,0.0298,0.0321,0.0284,0.0284,0.0258,,> 100000,,0.0373,,,
COc1c(C(=O)c2cnc3nc4ccccc4n3c2)c(O)c(OC)c2occc12,0.02,0.0253,0.0277,25700,415,1.14e+06,0.026,0.0263,0.0269,0.0272,0.0277,0.0278,1320,564,234000,0.0472,,,
NCc1nc2ccccc2[nH]1,0.01,0.0301,0.032,5100,515,1760,0.0291,0.0305,0.0313,0.0298,0.0255,0.0263,2120,876,451000,0.0269,,,
COc1c2occc2c(OC)c2c(=O)c(C=O)coc12,0.02,0.0266,0.0284,17500,556,32600,0.0313,0.0263,0.0258,0.0291,0.0255,0.0278,796,421,234000,0.0321,,,
Nc1ccn([C@@H]2O[C@H](CO)[C@@H](O)C2(F)F)c(=O)n1 [GEMCITABINE HYDROCHLORIDE],,,2.13,,,,,,,,,,,,,,,,
COc1cccc2c1C(=O)c1c(O)c3c(c(O)c1C2=O)C[C@@](O)(C(=O)CO)C[C@@H]3O[C@H]1C[C@H](N)[C@H](O)[C@H](C)O1 [DOXORUBICIN],,,,,,,,,6.66,4.45,,4.73,,,,,,5.15,4.16
COc1c(C(=O)C2=CN3C=CSC3N=C2)c(O)c(OC)c2occc12 (configuration not stated),0.04,0.0284,0.0255,15300,371,22600,0.0255,0.0384,0.0446,0.0284,0.028,0.0281,1120,342,127000,0.0284,,,3.28
CCNc1cccnc1N1CCN(C(=O)c2cc3cc(OC)ccc3[nH]2)CC1 [ATEVIRDINE MESYLATE],1,,,,,,,,,,,,,,,,,,
CCC[C@H](NC(=O)[C@@H]1[C@H]2CCC[C@H]2CN1C(=O)[C@@H](NC(=O)[C@@H](NC(=O)c1cnccn1)C1CCCCC1)C(C)(C)C)C(=O)C(=O)NC1CC1,,,,,1200,,,,,,,,450,200,90000,,,,
COc1c(C(=O)C2=CN3C=CC=CC3N=C2)c(O)c(OC)c2occc12 (configuration not stated),0.03,0.0305,0.0277,16300,,23500,0.0275,0.0481,0.0446,0.0298,0.0277,0.0329,,> 100000,,0.0255,,,
